From ChEMBL document CHEMBL1147707, “Novel substituted naphthalen-1-yl-methanone derivatives as anti-hyperglycemic agents” (Bioorg Med Chem Lett, 2006)

What was measured:
Rattus norvegicus [1] = assay: Antihyperglycemic activity in sucrose-loaded Sprague-Dawley rat at 100 mg/kg; type: functional
Outline: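 Male rats (169 ± 20 g) fasted 16 h; those with glucose 60–80 mg/dl, in groups of five to six, received compound orally as a 1.0% gum acacia suspension at 100 mg/kg, and controls got vehicle alone. Sucrose (10.0 g/kg, oral) followed 30 min later. Glucose was read at 30, 60, 90 and 120 min, and % fall was taken from AUC versus control (active if p < 0.05).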

Rattus norvegicus [2] = assay: Antihyperglycemic activity in sucrose charged streptozotocin-induced beta cell damaged diabetic Sprague-Dawley rat at 100 mg/kg; type: functional
Outline: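 Overnight-fasted male rats got streptozotocin at 60 mg/kg i.p., freshly dissolved in 100 mM citrate buffer pH 4.5. Those with glucose 150–250 mg/dl at 48 h were grouped. Each rat was given sucrose at 2.5 g/kg after test-sample treatment. Glucose was measured at 30, 60, 90, 120, 180, 240 and 300 min and 24 h after dosing, with food withheld.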

Glucagon receptor = Glucagon receptor (Homo sapiens, UniProt P47871); assay: Inhibition of [125I]glucagon binding to glucagon receptor
Glucagon receptor, sequence (P47871 whole entry): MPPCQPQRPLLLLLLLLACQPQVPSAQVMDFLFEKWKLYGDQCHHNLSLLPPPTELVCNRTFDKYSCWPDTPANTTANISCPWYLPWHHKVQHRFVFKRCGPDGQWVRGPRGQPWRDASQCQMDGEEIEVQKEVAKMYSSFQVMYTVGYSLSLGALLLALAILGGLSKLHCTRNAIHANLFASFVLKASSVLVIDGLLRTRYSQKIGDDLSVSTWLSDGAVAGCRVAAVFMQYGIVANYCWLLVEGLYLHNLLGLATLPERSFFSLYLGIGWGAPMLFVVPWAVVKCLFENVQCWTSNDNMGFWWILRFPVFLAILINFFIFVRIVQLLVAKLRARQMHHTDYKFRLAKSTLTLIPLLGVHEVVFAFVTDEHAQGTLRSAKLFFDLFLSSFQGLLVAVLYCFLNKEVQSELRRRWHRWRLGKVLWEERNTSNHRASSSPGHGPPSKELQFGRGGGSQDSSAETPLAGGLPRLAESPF

SMILES	Activity (Rattus norvegicus [1]) [%]	Activity (Rattus norvegicus [2]) [%]	IC50 (Glucagon receptor) [µM]
O=C(c1ccc(OCCN2CCCCC2)cc1)c1cccc2ccccc12	15.4	11.3	–
O=C(c1ccc(OCCNCc2ccccc2)cc1)c1cccc2ccccc12	14.9	5.6	–
O=C(c1ccc(OCCNC2CCCCC2)cc1)c1cccc2ccccc12	7.16	–	–
O=C(c1ccc(OCCN2CCCC2)cc1)c1cccc2ccccc12	17.2	17	55
O=C(c1ccc(OCCCNC2CCCCC2)cc1)c1cccc2ccccc12	11.16	–	–
O=C(c1ccc(OCCCl)cc1)c1cccc2ccccc12	24	–	–
O=C(c1ccc(OCCCCl)cc1)c1cccc2ccccc12	22	8.5	–
COc1ccc(NCCCOc2ccc(C(=O)c3cccc4ccccc34)cc2)cc1	16.17	12.6	35
O=C(c1ccc(OCCCN2CCCCC2)cc1)c1cccc2ccccc12	7.16	6.8	–
O=C(c1ccc(OCCCN2CCCC2)cc1)c1cccc2ccccc12	28.8	27	17
CCN(CC)CCOc1ccc(C(=O)c2cccc3ccccc23)cc1	7.21	–	–
COc1ccc(NCCOc2ccc(C(=O)c3cccc4ccccc34)cc2)cc1	9.71	9.2	–
O=C(c1ccc(OCCCNCc2ccccc2)cc1)c1cccc2ccccc12	8.06	7.5	–
Cc1ccc(S(=O)(=O)NC(=O)NN2CC3CCCC3C2)cc1 (stereo not given) [GLICLAZIDE]	40.4	27.7	–
COc1ccc(Cl)cc1C(=O)NCCc1ccc(S(=O)(=O)NC(=O)NC2CCCCC2)cc1 [GLYBURIDE]	33.7	29	–
CN(C)C(=N)NC(=N)N [METFORMIN]	12.9	–	–
